# Source: ChEMBL document CHEMBL1833943, “Synthesis and structure-activity relationships of varied ether linker analogues of the antitubercular drug (6S)-2-nitro-6-{[4-(trifluoromethoxy)benzyl]oxy}-6,7-dihydro-5h-imidazo[2,1-b][1,3]oxazine (PA-824)” (J Med Chem, 2011)
# Assays:
# [1] = test system: Mycobacterium tuberculosis; test: Antituberculosis activity against Mycobacterium tuberculosis H37Rv under aerobic conditions by microplate alamar blue assay; format: functional
# [2] = Metabolic stability in human liver microsomes at 1 uM measured as compound remaining after 1 hr by LC/MS/MS analysis; format: ADME, Microsome; conditions: read-out: Stability
# [3] = Metabolic stability in CD1 mouse liver microsomes at 1 uM measured as compound remaining after 1 hr by LC/MS/MS analysis; format: ADME, Microsome; conditions: read-out: Stability
# [4] = Aqueous solubility of the compound in water at pH 7 by HPLC analysis; format: physicochemical
# Procedure, shortened: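 Solubility measured in water at pH 7 and 20 °C, quantified by HPLC.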
# [5] = test system: Mycobacterium tuberculosis; test: Antituberculosis activity against Mycobacterium tuberculosis H37Rv under anaerobic conditions by fluorescence based low-oxygen-recovery assay; format: functional
# [6] = test system: Mycobacterium tuberculosis; test: Antituberculosis activity against Mycobacterium tuberculosis H37Rv infected in BALB/c mouse acute infection model assessed as fold reduction in bacterial CFU in lungs at 100 mg/kg, po administered for 5 days a week for 3 weeks beginning on day 11 postinfection relative to PA-824; format: functional
# Procedure, shortened: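 Mice with acute M. tb infection dosed orally at 100 mg/kg daily, 5 days each week, standard 3 week assay. Lung CFUs counted. Value is the fold CFU decrease for the compound divided by the fold CFU decrease for the internal reference standard run in the same experiment.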
# [7] = Stability of the compound in antimycobacterial activity assay condition assessed as parent compound level; format: ADME
# [8] = Cmax in lung of CD1 mouse at 40 mg/kg, po; format: ADME, organism-based; set-up: dose 40 mg/kg, route oral
# Procedure, shortened: (§1)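 Mice given a single oral dose of 40 mg/kg; drug levels followed over time in plasma and lung tissue to derive half-life, Cmax and AUC for each matrix.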
# [9] = Half life in the lung of CD1 mouse at 40 mg/kg, po; format: ADME, organism-based; set-up: dose 40 mg/kg, route oral; procedure, shortened: as §1
# [10] = AUC (0 to infinity) in lung of CD1 mouse at 40 mg/kg, po; format: ADME, organism-based; set-up: time infinity, dose 40 mg/kg, route oral; procedure, shortened: as §1
# [11] = Half life in plasma of CD1 mouse at 40 mg/kg, po; format: ADME, organism-based; set-up: dose 40 mg/kg, route oral
# [12] = Ratio of AUC (0 to infinity) in lung of CD1 mouse to AUC (0 to infinity) in plasma of CD1 mouse at 40 mg/kg, po; format: ADME, organism-based; set-up: dose 40 mg/kg, route oral; conditions: read-out: Ratio AUC
# [13] = AUC (0 to infinity) in plasma of CD1 mouse at 40 mg/kg, po; format: ADME, organism-based; set-up: time infinity, dose 40 mg/kg, route oral; procedure, shortened: as §1
# [14] = Cmax in plasma of CD1 mouse at 40 mg/kg, po; format: ADME, organism-based; set-up: dose 40 mg/kg, route oral; procedure, shortened: as §1
Structure (SMILES),MIC [1] [µM],solubility [4] [µg/mL],MIC [5] [µM],further results
O=[N+]([O-])c1cn2c(n1)OC[C@@H](OCc1ccc(OCc3ccccc3)cc1)C2,0.025,0.76,1.3,"remaining at 1 h, 1 µM [2]: 59%; remaining at 1 h, 1 µM [3]: 44%"
O=[N+]([O-])c1cn2c(n1)OC[C@@H](OCc1ccc(C(F)(F)F)cn1)C2,1.5,188,22,–
O=[N+]([O-])c1cn2c(n1)OC[C@@H](OCc1ccc(C(F)(F)F)nc1)C2,3,68,50,–
O=[N+]([O-])c1cn2c(n1)OC[C@@H](OCCCc1ccc(OC(F)(F)F)cc1)C2,0.22,11,3.2,–
O=[N+]([O-])c1cn2c(n1)OC[C@@H](OCCCc1ccc(C(F)(F)F)nc1)C2,0.51,168,12,–
O=[N+]([O-])c1cn2c(n1)OC[C@@H](OCCOc1ccc(OC(F)(F)F)cc1)C2,0.04,50,5.1,"remaining at 1 h, 1 µM [2]: 85%; remaining at 1 h, 1 µM [3]: 66%; fold change (FC) [6]: 1.3"
O=[N+]([O-])c1cn2c(n1)OC[C@@H](OCCOc1ccc(C(F)(F)F)cn1)C2,0.38,42,26,–
O=[N+]([O-])c1cn2c(n1)OC[C@@H](OCCOc1ccc(C(F)(F)F)nc1)C2,0.79,58,59,–
O=[N+]([O-])c1cn2c(n1)OC[C@@H](OC/C=C/c1ccc(OC(F)(F)F)cc1)C2,0.05,1.5,4.3,"remaining at 1 h, 1 µM [2]: 99%; remaining at 1 h, 1 µM [3]: 71%"
O=[N+]([O-])c1cn2c(n1)OC[C@@H](OC/C=C/c1ccc(OCc3ccccc3)cc1)C2,0.16,0.06,1.3,Stability [7]: < 50%
O=[N+]([O-])c1cn2c(n1)OC[C@@H](OC/C=C/c1ccc(C(F)(F)F)cn1)C2,0.043,29,3.8,–
O=[N+]([O-])c1cn2c(n1)OC[C@@H](OC/C=C/c1ccc(C(F)(F)F)nc1)C2,0.15,45,21,–
O=[N+]([O-])c1cn2c(n1)OC[C@@H](OCC#Cc1ccc(OC(F)(F)F)cc1)C2,0.12,0.77,3.4,Stability [7]: < 50%
O=[N+]([O-])c1cn2c(n1)OC[C@@H](OCC#Cc1ccc(OCc3ccccc3)cc1)C2,0.09,0.43,3.5,Stability [7]: < 50%
O=[N+]([O-])c1cn2c(n1)OC[C@@H](OCC#Cc1ccc(C(F)(F)F)cn1)C2,0.12,8.4,3.3,–
O=[N+]([O-])c1cn2c(n1)OC[C@@H](OCC#Cc1ccc(C(F)(F)F)nc1)C2,0.18,11,8.9,–
O=[N+]([O-])c1cn2c(n1)OC[C@@H](OCCCC#Cc1ccc(OC(F)(F)F)cc1)C2,0.05,0.09,1.9,"remaining at 1 h, 1 µM [2]: 69%; Cmax [8]: 2720 ng/mL; remaining at 1 h, 1 µM [3]: 24%; half-life [9]: 1.4 h; fold change (FC) [6]: 4.9; AUC(0-inf) [10]: 7570 ng·h/mL; half-life [11]: 1.6 h; Stability [7]: < 50%; Kp [12]: 0.6; AUC(0-inf) [13]: 12600 ng·h/mL; Cmax [14]: 2540 ng/mL"
O=[N+]([O-])c1cn2c(n1)OC[C@@H](OCCCC#Cc1ccc(C(F)(F)F)cn1)C2,0.19,28,3.5,–
